Mdm2-MdmX inh = disrupts the human Mdm2-MdmX interaction; O15151+Q00987; SaOS-2 split-luciferase Mdm2/MdmX complementation, luminescence; inhibition, % at 8 µM; hit rate 3% among 330,000; AID 485346;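 active = inhibition of at least 50% at 8 µM in the primary screen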
Target sequence (O15151 whole entry, looked up): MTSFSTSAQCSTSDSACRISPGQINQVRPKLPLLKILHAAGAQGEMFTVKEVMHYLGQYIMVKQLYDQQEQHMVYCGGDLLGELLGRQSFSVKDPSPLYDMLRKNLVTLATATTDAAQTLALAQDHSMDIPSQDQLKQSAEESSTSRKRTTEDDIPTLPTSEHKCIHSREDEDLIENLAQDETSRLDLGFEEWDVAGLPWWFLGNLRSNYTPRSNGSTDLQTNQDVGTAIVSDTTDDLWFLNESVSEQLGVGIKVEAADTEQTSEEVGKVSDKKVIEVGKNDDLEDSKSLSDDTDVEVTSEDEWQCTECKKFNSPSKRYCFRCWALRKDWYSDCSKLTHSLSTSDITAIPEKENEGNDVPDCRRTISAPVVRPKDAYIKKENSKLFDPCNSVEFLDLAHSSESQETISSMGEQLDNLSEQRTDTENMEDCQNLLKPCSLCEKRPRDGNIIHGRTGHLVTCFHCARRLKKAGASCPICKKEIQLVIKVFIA
Target sequence (Q00987 whole entry, looked up): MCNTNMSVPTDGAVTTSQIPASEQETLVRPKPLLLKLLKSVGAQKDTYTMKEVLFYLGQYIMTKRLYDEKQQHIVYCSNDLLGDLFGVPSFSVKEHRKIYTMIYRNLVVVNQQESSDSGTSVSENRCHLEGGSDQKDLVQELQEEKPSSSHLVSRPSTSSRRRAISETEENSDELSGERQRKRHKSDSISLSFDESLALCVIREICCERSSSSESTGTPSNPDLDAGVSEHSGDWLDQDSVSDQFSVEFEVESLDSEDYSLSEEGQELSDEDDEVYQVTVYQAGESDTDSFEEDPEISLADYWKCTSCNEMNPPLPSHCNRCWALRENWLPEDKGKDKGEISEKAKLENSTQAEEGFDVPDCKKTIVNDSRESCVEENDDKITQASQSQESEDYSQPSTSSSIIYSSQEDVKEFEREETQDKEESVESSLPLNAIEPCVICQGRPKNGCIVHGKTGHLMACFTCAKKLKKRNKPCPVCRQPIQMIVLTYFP
Beta apoptosis = blocks beta cell apoptosis; INS-1E cytokine-induced death, ATP luminescence, 48 h; percent of positive-control rescue, neutral wells zero; protection from apoptosis, % (concentration not given with the values); hit rate 0.8% among 300,000;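 active = Every replicate reaches about 75%, or at least half do and their mean reaches it too, limit read from the data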;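 also: 0% = cytokine-treated negative control wells and 100% = positive control rescue; higher means more ATP so stronger rescue from cytokine killing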
SKKanGAS inh = SKKanGAS growth inhibition. hit rate 1.3% among 300,000. S. pyogenes SKKanGAS, kanamycin growth, BacTiter-Glo, 6 h. inhibition, % at 7.5 µM;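 active = mean replicate score, as percent of positive control median, at least 50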;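 also: strain carries kanamycin resistance gene driven by streptokinase promoter and grows in 40 µg/ml kanamycin; loss of luminescence reflects streptokinase promoter inhibition or plain growth inhibition; 0% = median of DMSO wells and 100% = positive control at its reference dose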
Calb FLC = C. albicans growth modulation with fluconazole; hit rate 0.57% among 300,000; C. albicans CaCi-2 (fluconazole-resistant clinical isolate) + fluconazole, Alamar Blue growth, 48 h; growth inhibition, % (concentration not given with the values);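 active = growth inhibition above about 58% in most replicates, limit read from the data, passing the limit was not always enough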;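 also: all wells also contain fluconazole at 8 µg/ml as a sub-toxic cotreatment; 0% = median of DMSO wells and 100% = median of geldanamycin control wells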
T cruzi repl = T. cruzi replication inhibition; T. cruzi beta-gal in NIH3T3, luminescence, 90 h; inhibition, % (test concentration not listed); hit rate 1.4% among 300,000;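 active = mean inhibition across valid replicates above about 55%, limit read from the data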;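 also: signal also drops with host cell toxicity which is not excluded here; 0% = plate median of DMSO wells and 100% = zero luminescence signal; higher percent means less beta-gal luminescence so fewer parasites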
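System: mouse NIH/3T3 fibroblasts infected with β-gal-expressing T. cruzi Tulahuen C4 / Input: NIH/3T3 cells, 5,000 per well / Buffer or medium: Low-serum DMEM with 2% FBS / Probe or stimulus: 5000 reporter trypomastigotes per well / Schedule: ≥90 h infection period, 3 h prior cell attachment / Measured by: GalScreen luminescence, 60 min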
CSC inhib = cancer stem cell inhibition | hit rate 1.1% among 300,000 | cancer stem cell-like cells viability, luminescence | inhibition, % at 7.5 µM | AID 2717; in the data active = inhibition above about 75%; tested in HMLE shEcad cells
Mdm2-MdmX conf = confirmation of human Mdm2/MdmX interaction inhibitors | shares compounds with Mdm2-MdmX inh | Mdm2-MdmX binding, luminescent assay | inhibition, % at 8 µM | hit rate 55% among 10,000 | AID 489028; in the data active = inhibition above about 40%
Full FLuc ctr = full-length luciferase inhibition in Mdm2/MdmX counter-screen; shares compounds with Mdm2-MdmX inh; SaOS-2 full-length luciferase counterscreen, luminescence; inhibition, % at 8 µM; hit rate 77% among 6,200; AID 504607;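 active = mean inhibition at 8 µM reaching about 37%, which flags the compound as non-specific, limit read from the data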;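 also: p53-null SaOS-2 cells with luciferase driven by a doxycycline-inducible promoter; compound on cells about two nights before reading with doxycycline added after day one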
An asterisk follows results filed as active; ? = inconclusive; . = not tested or not shown. Only some compounds are listed: those with a hit (about 5.7% of all), similar ones and a draw of the others.

SMILES	Mdm2-MdmX inh	Beta apoptosis	SKKanGAS inh	Calb FLC	T cruzi repl	CSC inhib	Mdm2-MdmX conf	Full FLuc ctr
CC1=C(C(=O)OC2CCCCCCC2)C(c2cc3c(cc2Br)OCO3)CC(=O)N1 (stereo not drawn)	78*	16	43	8	8	118*	28	.
O=C(NNc1nc(-c2ccccc2)cs1)c1ccc(F)cc1	54*	-5	53*	-7	-29	23	26	.
Cc1ccc2c(c1)C(=O)C(=O)N2Cc1ccc(Cl)cc1	68*	-3	.	.	.	40	24	.
O=C(c1cc(-c2ccccc2Cl)nc2ccc(Br)cc12)N1CCN(c2ccccn2)CC1	74*	106*	12	-9	37	16	9	.
O=C(NCc1ccc(Cl)s1)C1CCC(=O)N(CCc2ccccn2)C1 (stereo not drawn)	-19	-4	0	-3	-21	4	.	.
Cc1cc(C(=O)CCl)c(C)n1-c1cccc([N+](=O)[O-])c1	69*	-9	-4	-3	.	0	38	60*
Cc1cc2cc3c(=O)[nH]c(=O)[nH]c3nc2cc1C	53*	2	-1	-7	-5	12	17	.
Nc1[nH]n2c(=O)c3c(nc2c1N=Nc1ccc(Cl)cc1)CCCC3	53*	-1	83*	14	42	41	26	.
Cc1cc(C)n2c(nc3ccccc32)c1C(=O)NCc1ccccc1	-17	0	-14	-12	-2	-13	.	.
C[C@H](CO)N1C[C@H](C)[C@@H](CN(C)C(=O)Nc2ccc(F)cc2)Oc2ccc(NS(C)(=O)=O)cc2C1=O	-20	-3	.	.	.	.	.	.
COc1cccc(CNC23CC4CC(CC(C4)C2)C3)c1OCc1ccccc1	52*	26	0	?	43	55	43*	59*
COc1ccccc1/C=C1\SC(=S)N(CCC(=O)N2CCCCC2CCO)C1=O (stereo not drawn)	39	-25	3	1	5	7	.	.
CC(C)CCc1noc(CN(C)CCC2CCOCC2)n1	11	2	-7	-3	40	-14	.	.
O=C1C(=O)N(c2nccs2)C(c2ccccc2F)/C1=C(\O)c1ccc2c(c1)OCCO2 (stereo not drawn)	71*	-7	21	-2	-27	24	68*	37*
COC(=O)c1cc(S(=O)(=O)NCC2CCN(CCc3cccs3)CC2)c[nH]1	-1	-1	-2	-2	15	-2	.	.
C=CCn1c(N)cc(=O)nc1SC(C)C(=O)Nc1cccc2ccccc12 (stereo not drawn)	28	-1	.	.	.	.	.	.
Cc1cc(C)c2nc(N3CCC(C(=O)NCCCN4CCCCC4)CC3)sc2c1	84*	7	1	42	15	-2	43*	46*
CCOC(=O)C(C(=O)OCC)c1cc(Br)c2noc3c2c1C(=O)c1ccccc1-3	100*	33	91*	16	65*	117*	95*	1
CC1CCCCN1CCNC(=O)c1ccc2c(=O)n(Cc3ccc(Cl)cc3)c(=S)[nH]c2c1 (stereo not drawn)	78*	5	38	28	24	-12	32	.
COc1cccc(-c2cccc(NC(=O)C3CCN(Cc4ccon4)CC3)c2)c1	4	-8	-3	0	17	1	.	.
CCN(CC)c1ccc(N)cc1	80*	108*	.	.	.	23	15	.
COc1ccccc1C(=O)NNC(=S)NC(=O)c1cccs1	63*	15	104*	47	?	3	35	.
C[C@@H]1CC=C[C@H]2[C@H]1C(=O)N(Cc1ccccc1)[C@H]2c1ccc(-c2ccc(F)cc2)cc1F	28	3	30	-14	28	39	.	.
COc1cccc(OCc2nc3ncc(Br)cc3[nH]2)c1	43	30	-4	-7	-23	44	.	.
O=C(/C=C/c1cccc([N+](=O)[O-])c1)c1ccco1	31	-3	-2	40	-12	7	.	.
SMILES	Mdm2-MdmX inh	Beta apoptosis	SKKanGAS inh	Calb FLC	T cruzi repl	CSC inhib	Mdm2-MdmX conf	Full FLuc ctr
Cc1c(Cl)cccc1NC(=O)C1COc2ccccc2O1 (stereo not drawn)	-10	.	4	-3	0	-1	.	.
Cc1ccc(-n2c(O)c(/C=N/NC(=O)C3COc4ccccc4O3)c3ccccc3c2=O)cc1 (stereo not drawn)	60*	-6	101*	35	-19	.	-2	.
Cc1ccc(C(=O)C2CCN(CC(=O)N3CCN(c4ccc(F)cc4)CC3)CC2)cc1	26	1	.	-28	51	18	.	.
COc1ccc(Nc2nc(N)nc(CN3CCN(c4ccc(F)cc4)CC3)n2)cc1	29	-8	43	20	-42	-17	.	.
Cc1ccc(OCC(=O)c2c(N)n(C)c(=O)n(C)c2=O)c([N+](=O)[O-])n1	-26	-2	.	.	.	.	.	.
CC(OC(=O)c1cc(Br)ccc1O)C(=O)Nc1ccc(S(=O)(=O)N2CCCC2)cc1 (stereo not drawn)	63*	10	-1	.	0	20	43*	73*
CCc1ccc(/C=N/NC(=O)c2cc(-c3ccccc3OC)nc3ccccc23)s1	24	4	31	18	-5	.	.	.
O=C(/C=C/c1cn(-c2ccccc2)nc1-c1cccnc1)c1ccco1	52*	-5	-10	56	4	67	34	.
CCN(CC)c1ccc(NC(=O)c2ccc(=O)[nH]c2)cc1S(=O)(=O)Nc1ccccc1OC	50*	16	-1	13	-6	46	56*	54*
O=C(NCCCn1ccnc1)c1c(F)cccc1F	15	-5	-3	1	-6	3	.	.
COc1ccc2sc(N(CCCN(C)C)C(=O)c3ccc(S(=O)(=O)N4CCCc5ccccc54)cc3)nc2c1	80*	.	24	46	62*	3	44*	64*
CCn1c(SCC(=O)Nc2ccc(C(C)=O)cc2)nc2c([nH]c3ccccc32)c1=O	62*	26	5	.	13	12	36	.
COc1ccc(CNc2nnnn2C)c(OC)c1	13	-6	1	-2	-16	-10	.	.
C/C(=N\NC(=O)CCC(=O)N/N=C(\C)c1ccc(C)o1)c1ccc(C)o1	-9	-5	0	-7	-13	1	.	.
CCOc1ccc(NC(=O)Cn2sc3nc(C)cc(C)c3c2=O)cc1	-12	4	15	5	50	11	.	.
O=C(NCCCCc1ccccc1)c1ccccc1	-23	2	1	-7	4	-16	.	.

Screening results (PubChem BioAssay)
